Assays:
[1] = system: MRC5; assay: Cytotoxicity on MRC-5 cells at 6.25 uM; type: functional; settings: Homo sapiens
Method in brief: (§1)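 MRC-5 human diploid embryonic lung cells seeded at 5 000/well, washed after 24 h, then given 2-fold drug dilutions (25, 12.5, 6.25, 3.13 µM) in RPMI + 5% FCS, final DMSO below 0.5%. Incubated 7 days at 37 °C, 5% CO2. MTT colorimetric read-out, scored as % reduction of absorbance at 540 nm versus untreated controls.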

[2] = system: Trypanosoma brucei; assay: Percentage of activity against Trypanosoma brucei at 1.56 uM; type: functional
Method in brief: (§2)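 Bloodstream-form T. brucei in HMI-9 medium, 10 000 parasites/well, exposed to 12.5, 6.25, 3.13 and 1.56 µM drug for 4 days. Read-out is % inhibition of parasite multiplication. Macrophage toxicity judged on mouse primary peritoneal macrophages.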

[3] = system: Leishmania infantum; assay: In Vitro evaluation for the percentage of activity towards Leishmania infantum at 1.56 uM Concentration; Toxic upon mouse primary peritoneal macrophages; type: functional, organism-based
Method in brief: (§3)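 Starch-stimulated mouse peritoneal macrophages, 30 000/well, infected after 24 h with spleen-derived L. infantum amastigotes (10:1) together with 2-fold drug dilutions (12.5–1.56 µM). Incubated 7 days at 37 °C, 5% CO2. Wright-stained slides scored microscopically as % reduction of total parasite load or of infected macrophages. Uninfected treated cultures judged microscopically for macrophage toxicity.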

[4] = system: Leishmania infantum; assay: In Vitro evaluation for the percentage of activity towards Leishmania infantum at 3.13 uM Concentration; Toxic upon mouse primary peritoneal macrophages; type: functional, organism-based; method in brief: as §3
[5] = system: Trypanosoma cruzi; assay: Percentage of activity against Trypanosoma cruzi at 1.56 uM; type: functional
Method in brief: (§4)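 Mouse peritoneal macrophages, 30 000/well, infected after 24 h with about 100 000 T. cruzi trypomastigotes per well plus 2-fold drug dilutions (12.5–1.56 µM). Incubated 4 days at 37 °C, 5% CO2. Methanol-fixed, Giemsa-stained and scored microscopically as % reduction of total parasite load (free trypomastigotes plus intracellular amastigotes) versus untreated controls.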

[6] = system: Trypanosoma brucei; assay: Percentage of activity against Trypanosoma brucei at 3.13 uM; type: functional; method in brief: as §2
[7] = system: Trypanosoma brucei; assay: Percentage of activity against Trypanosoma brucei at 12.5 uM; type: functional; method in brief: as §2
[8] = system: Leishmania infantum; assay: Percentage of activity against Leishmania infantum at 6.25 uM; Toxic upon mouse primary peritoneal macrophages; type: functional, organism-based; method in brief: as §3
[9] = system: Trypanosoma cruzi; assay: In Vitro evaluation for the percentage of activity towards Trypanosoma cruzi at 6.25 uM Concentration; Toxic upon mouse primary peritoneal macrophages; type: functional, organism-based; method in brief: as §4
[10] = system: Trypanosoma cruzi; assay: Percentage of activity against Trypanosoma cruzi at 3.13 uM; type: functional; method in brief: as §4
[11] = system: Leishmania infantum; assay: Percentage of activity against Leishmania infantum at 12.5 uM Concentration; Toxic upon mouse primary peritoneal macrophages; type: functional, organism-based; method in brief: as §3
[12] = system: Trypanosoma brucei; assay: Percentage of activity against Trypanosoma brucei at 6.25 uM; type: functional; method in brief: as §2
[13] = system: MRC5; assay: Cytotoxicity on MRC-5 cells at 25 uM; type: functional; settings: Homo sapiens; method in brief: as §1
[14] = system: Plasmodium falciparum; assay: In vitro sensitivity for Plasmodium falciparum FcB1R; type: functional, organism-based
Method in brief: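 Asynchronous P. falciparum cultures in human erythrocytes (0.5% parasitemia, 1% haematocrit) exposed to serially diluted drug for 24 h at 37 °C. [3H]hypoxanthine (0.5 µCi/well) then added for a further 24 h. Uptake compared with drug-free controls on the same plate. IC50 taken from the concentration–response curve, averaged over independent experiments. DMSO ≤0.1%.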

[15] = system: Trypanosoma cruzi; assay: Percentage of activity against Trypanosoma cruzi at 12.5 uM; Toxic upon mouse primary peritoneal macrophages; type: functional, organism-based; method in brief: as §4
[16] = system: MRC5; assay: Cytotoxicity on MRC-5 cells at 12.5 uM; type: functional; settings: Homo sapiens; method in brief: as §1
[17] = system: MRC5; assay: Cytotoxicity on MRC-5 cells at 3.13 uM; type: functional; settings: Homo sapiens; method in brief: as §1
[18] = system: Trypanosoma cruzi; assay: In Vitro evaluation for the percentage of activity towards Trypanosoma cruzi at 3.13 uM Concentration; Toxic upon mouse primary peritoneal macrophages; type: functional, organism-based; method in brief: as §4
[19] = system: Leishmania infantum; assay: Percentage of activity against Leishmania infantum at 1.56 uM; type: functional; method in brief: as §3
[20] = system: Leishmania infantum; assay: Percentage of activity against Leishmania infantum 6.25 uM; type: functional; method in brief: as §3
[21] = system: Leishmania infantum; assay: Percentage of activity against Leishmania infantum at 3.13 uM; type: functional; method in brief: as §3
[22] = system: Trypanosoma cruzi; assay: Percentage of activity against Trypanosoma cruzi at 12.5 uM; type: functional; method in brief: as §4
[23] = system: Trypanosoma cruzi; assay: Percentage of activity against Trypanosoma cruzi at 6.25 uM Concentration; type: functional; method in brief: as §4
[24] = system: Leishmania infantum; assay: In Vitro evaluation for the percentage of activity towards Leishmania infantum at 12.5 uM Concentration; type: functional; method in brief: as §3

| SMILES | cytotoxicity at 6.25 µM [1] [%] | Percent inhibition of parasite multiplication [2] [%] | Cytotoxicity [4] | Parasite load reduction [5] [%] | Parasite growth inhibition [6] [%] | Inhibition of parasite multiplication [7] [%] | Cytotoxicity [8] | Cytotoxicity [9] | Reduction of T. cruzi parasite load [10] [%] | Cytotoxicity [11] | Inhibition of parasite multiplication [12] [%] | cytotoxicity at 25 µM [13] [%] | IC50 [14] [nM] | Cytotoxicity [15] | cytotoxicity at 12.5 µM [16] [%] | cytotoxicity at 3.13 µM [17] [%] | Antileishmanial activity (% reduction of parasite load) [19] [%] | Antileishmanial activity (% reduction of parasite load) [20] [%] | Percent antileishmanial activity (reduction of parasite load) [21] [%] | T. cruzi parasite load reduction [22] [%] | further results |
| --- | --- | --- | --- | --- | --- | --- | --- | --- | --- | --- | --- | --- | --- | --- | --- | --- | --- | --- | --- | --- | --- |
| COc1ccc2nc3cc(Cl)ccc3c(NCCCN(CCCNc3c4ccc(Cl)cc4nc4ccc(OC)cc34)C(=O)CCN3CCOCC3)c2c1 | 100 | 100 | Toxic | 40 | 100 | 100 | Toxic | Toxic | 60 | Toxic | 100 | 100 | 26 | Toxic | 100 | 80 |  |  |  |  | Cytotoxicity [3]: Toxic |
| COc1ccc2nc3cc(Cl)ccc3c(NCCCN(CCCNc3c4ccc(Cl)cc4nc4ccc(OC)cc34)C(=O)CCN3CCCCC3)c2c1 | 57 | 100 | Toxic | 40 | 100 |  | Toxic | Toxic |  | Toxic | 100 | 78 | 67 | Toxic | 71 | 42 |  |  |  |  | Cytotoxicity [3]: Toxic; Cytotoxicity [18]: Toxic |
| COc1ccc2nc3cc(Cl)ccc3c(NCCCNCCCNc3c4ccc(Cl)cc4nc4ccc(OC)cc34)c2c1 | 100 | 100 | Toxic | 60 | 100 | 100 | Toxic | Toxic |  | Toxic | 100 | 100 | 55 | Toxic | 100 | 100 | 40 |  |  |  | Cytotoxicity [18]: Toxic |
| COc1ccc2nc3cc(Cl)ccc3c(NCCCN(CCCNc3c4ccc(Cl)cc4nc4ccc(OC)cc34)C(=O)CCC(=O)N3CCOCC3)c2c1 | 0 | 100 |  | 0 | 100 | 100 |  |  | 0 |  | 100 | 60 | 436 |  | 20 | 0 | 0 | 0 | 0 | 60 | Reduction of T. cruzi parasite load [23]: 0%; Percent inhibition of Leishmania infantum [24]: 0% |
| COc1ccc2nc3cc(Cl)ccc3c(NCCCN(CCCNc3c4ccc(Cl)cc4nc4ccc(OC)cc34)C(=O)C(CC(=O)OCC3c4ccccc4-c4ccccc43)NC(=O)OC(C)(C)C)c2c1 (stereo not drawn) | 0 | 100 |  | 0 | 100 | 100 |  |  | 0 |  | 100 | 0 | 230 |  | 0 | 0 | 0 | 0 | 0 | 40 | Reduction of T. cruzi parasite load [23]: 0%; Percent inhibition of Leishmania infantum [24]: 20% |
| COc1ccc2nc3cc(Cl)ccc3c(NCCCCCCNc3c4ccc(Cl)cc4nc4ccc(OC)cc34)c2c1 | 80 | 90 |  | 0 | 99 | 100 |  |  | 0 |  | 100 | 100 | 16 |  | 90 | 20 | 0 | 0 | 0 | 70 | Reduction of T. cruzi parasite load [23]: 40%; Percent inhibition of Leishmania infantum [24]: 40% |
| COc1ccc2nc3cc(Cl)ccc3c(NCCCN(CCCNc3c4ccc(Cl)cc4nc4ccc(OC)cc34)C(=O)C(CC(=O)O)NC(=O)OC(C)(C)C)c2c1 (stereo not drawn) | 0 | 100 |  | 0 | 100 | 100 |  |  | 0 |  | 100 | 0 | > 500 |  | 0 | 0 | 0 | 0 | 0 | 80 | Reduction of T. cruzi parasite load [23]: 0%; Percent inhibition of Leishmania infantum [24]: 0% |
| COc1ccc2nc3cc(Cl)ccc3c(NCCCN(CCCNc3c4ccc(Cl)cc4nc4ccc(OC)cc34)C(=O)C(CCCCN)NC(=O)OC(C)(C)C)c2c1 (stereo not drawn) | 40 | 100 |  | 0 | 100 | 100 |  |  | 40 |  | 100 | 100 | > 500 |  | 100 | 0 | 0 | 0 | 0 | 99 | Reduction of T. cruzi parasite load [23]: 90%; Percent inhibition of Leishmania infantum [24]: 40% |
| COc1ccc2nc3cc(Cl)ccc3c(NCCCCNc3c4ccc(Cl)cc4nc4ccc(OC)cc34)c2c1 | 100 | 100 | Toxic | 90 | 100 | 100 | Toxic | Toxic |  | Toxic | 100 | 100 | 18 | Toxic | 100 | 100 |  |  |  |  | Cytotoxicity [3]: Toxic; Cytotoxicity [18]: Toxic |
| COc1ccc2nc3cc(Cl)ccc3c(NCCCN(CCCNc3c4ccc(Cl)cc4nc4ccc(OC)cc34)C(=O)CCN3CCN(C)CC3)c2c1 | 57 | 100 | Toxic | 0 | 100 |  | Toxic | Toxic |  | Toxic | 100 | 80 | 62 | Toxic | 74 | 40 |  |  |  |  | Cytotoxicity [3]: Toxic; Cytotoxicity [18]: Toxic |

Source: ChEMBL document CHEMBL1133105, “Antimalarial, antitrypanosomal, and antileishmanial activities and cytotoxicity of bis(9-amino-6-chloro-2-methoxyacridines): influence of the linker” (J Med Chem, 2000)
